Data as given in ChEMBL document CHEMBL3244382, “Structural requirements for antileukemic activity among the naturally occurring and semisynthetic maytansinoids” (J Med Chem, 1978).
≈ marks a conversion by molar mass, not a printed value. Calls of active or inactive are those of the source.

Assays:
Mus musculus [1] = assay: Toxicity in PS mouse allografted with mouse P388 cells assessed as change in body weight at 100 ug/kg relative to control; assay type: organism-based; conditions: in vivo, 0.1 mg/kg
Method in brief: (§1)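 P388 (PS) leukemia in mice, 6 mice per dose group. Weight change is the difference in grams between treated and control animals. Survivors are recorded on toxicity day, normally 4 days after the first injection.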

P388 [2] = assay: Antitumor activity against mouse P388 cells allografted in PS mouse assessed as median survival time at 3.1 ug/kg relative to control; assay type: functional
Method in brief: (§2)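 P388 leukemia (PS) in mice, six mice started per dose group. Read-out is T/C: median survival time of the treated group divided by that of the untreated control group, expressed as a percent. The NIH protocol counts a compound as active when T/C > 125%.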

Mus musculus [3] = assay: Toxicity in PS mouse allografted with mouse P388 cells assessed as survival at 12.5 ug/kg after 4 days; assay type: organism-based; conditions: in vivo, 0.0125 mg/kg, 96 h
Method in brief: (§3)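 PS (P388) leukemic mice, six started per dose group. Toxicity scored as survivors on the toxicity day over the number of mice started. The toxicity day is normally 4 days after the first injection.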

Mus musculus [4] = assay: Toxicity in PS mouse allografted with mouse P388 cells assessed as survival at 3.1 ug/kg after 4 days; assay type: organism-based; conditions: in vivo, 0.0031 mg/kg, 96 h; method in brief: as §3
Mus musculus [5] = assay: Toxicity in PS mouse allografted with mouse P388 cells assessed as survival at 25 ug/kg after 4 days; assay type: organism-based; conditions: in vivo, 0.025 mg/kg, 96 h; method in brief: as §3
P388 [6] = assay: Antitumor activity against mouse P388 cells allografted in PS mouse assessed as median survival time at 0.8 ug/kg relative to control; assay type: functional; method in brief: as §2
Mus musculus [7] = assay: Toxicity in PS mouse allografted with mouse P388 cells assessed as change in body weight at 0.8 ug/kg relative to control; assay type: organism-based; conditions: in vivo, 0.0008 mg/kg
Method in brief: (§4)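 PS (P388 leukemia) mice, six per dose group. Toxicity read as the difference in grams between the weights of treated and control animals.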

P388 [8] = assay: Antitumor activity against mouse P388 cells allografted in PS mouse assessed as median survival time at 6.2 ug/kg relative to control; assay type: functional; method in brief: as §2
KB = assay: Cytotoxicity against human KB cells; assay type: functional; conditions: read-out: ED50 (the source's name)
P388 [9] = assay: Antitumor activity against mouse P388 cells allografted in PS mouse assessed as median survival time at 200 ug/kg relative to control; assay type: functional; method in brief: as §2
P388 [10] = assay: Antitumor activity against mouse P388 cells allografted in PS mouse assessed as median survival time at 50 ug/kg relative to control; assay type: functional; method in brief: as §2
Mus musculus [11] = assay: Toxicity in PS mouse allografted with mouse P388 cells assessed as change in body weight at 3.1 ug/kg relative to control; assay type: organism-based; conditions: in vivo, 0.0031 mg/kg; method in brief: as §1
P388 [12] = assay: Antitumor activity against mouse P388 cells allografted in PS mouse assessed as median survival time at 25 ug/kg relative to control; assay type: functional; method in brief: as §2
Mus musculus [13] = assay: Toxicity in PS mouse allografted with mouse P388 cells assessed as change in body weight at 12.5 ug/kg relative to control; assay type: organism-based; conditions: in vivo, 0.0125 mg/kg; method in brief: as §1
Mus musculus [14] = assay: Toxicity in PS mouse allografted with mouse P388 cells assessed as survival at 0.8 ug/kg after 4 days; assay type: organism-based; conditions: in vivo, 0.0008 mg/kg, 96 h; method in brief: as §3
Mus musculus [15] = assay: Toxicity in PS mouse allografted with mouse P388 cells assessed as survival at 1.6 ug/kg after 4 days; assay type: organism-based; conditions: in vivo, 0.0016 mg/kg, 96 h; method in brief: as §3
P388 [16] = assay: Antitumor activity against mouse P388 cells allografted in PS mouse assessed as median survival time at 12.5 ug/kg relative to control; assay type: functional; method in brief: as §2
P388 [17] = assay: Antitumor activity against mouse P388 cells allografted in PS mouse assessed as median survival time at 100 ug/kg relative to control; assay type: functional; method in brief: as §2
Mus musculus [18] = assay: Toxicity in PS mouse allografted with mouse P388 cells assessed as survival at 50 ug/kg after 4 days; assay type: organism-based; conditions: in vivo, 0.05 mg/kg, 96 h; method in brief: as §3
Mus musculus [19] = assay: Toxicity in PS mouse allografted with mouse P388 cells assessed as survival at 200 ug/kg after 4 days; assay type: organism-based; conditions: in vivo, 0.2 mg/kg, 96 h; method in brief: as §3
Mus musculus [20] = assay: Toxicity in PS mouse allografted with mouse P388 cells assessed as change in body weight at 25 ug/kg relative to control; assay type: organism-based; conditions: in vivo, 0.025 mg/kg; method in brief: as §1
Mus musculus [21] = assay: Toxicity in PS mouse allografted with mouse P388 cells assessed as change in body weight at 6.2 ug/kg relative to control; assay type: organism-based; conditions: in vivo, 0.0062 mg/kg; method in brief: as §1
Mus musculus [22] = assay: Toxicity in PS mouse allografted with mouse P388 cells assessed as change in body weight at 200 ug/kg relative to control; assay type: organism-based; conditions: in vivo, 0.2 mg/kg; method in brief: as §1
Mus musculus [23] = assay: Toxicity in PS mouse allografted with mouse P388 cells assessed as change in body weight at 1.6 ug/kg relative to control; assay type: organism-based; conditions: in vivo, 0.0016 mg/kg; method in brief: as §1
P388 [24] = assay: Antitumor activity against mouse P388 cells allografted in PS mouse assessed as median survival time at 1.6 ug/kg relative to control; assay type: functional; method in brief: as §2
Mus musculus [25] = assay: Toxicity in PS mouse allografted with mouse P388 cells assessed as change in body weight at 50 ug/kg relative to control; assay type: organism-based; conditions: in vivo, 0.05 mg/kg; method in brief: as §1
Mus musculus [26] = assay: Toxicity in PS mouse allografted with mouse P388 cells assessed as survival at 100 ug/kg after 4 days; assay type: organism-based; conditions: in vivo, 0.1 mg/kg, 96 h; method in brief: as §3
Mus musculus [27] = assay: Toxicity in PS mouse allografted with mouse P388 cells assessed as survival at 6.2 ug/kg after 4 days; assay type: organism-based; conditions: in vivo, 0.0062 mg/kg, 96 h; method in brief: as §3
Paracentrotus lividus = assay: Antimitotic activity against sea urchin eggs assessed as drug level causing inhibition of mitosis; assay type: functional; conditions: Egg
Tubulin (Homo sapiens) = Tubulin (Homo sapiens) (UniProt P68371+Q9H4B7+P0DPH7+P68366+Q13509+Q71U36+P04350+Q3ZCM7+P07437+P68363+Q9BQE3+Q6PEY2+Q13885+Q9BVA1+Q9BUF5); assay: Inhibition of brain tubulin polymerization (unknown origin) at 37 degC by spectrophotometry
P388 [28] = assay: Antitumor activity against mouse P388 cells allografted in PS mouse assessed as median survival time at 0.4 ug/kg relative to control; assay type: functional; method in brief: as §2
Mus musculus [29] = assay: Toxicity in PS mouse allografted with mouse P388 cells assessed as survival at 0.4 ug/kg after 4 days; assay type: organism-based; conditions: in vivo, 0.0004 mg/kg, 96 h; method in brief: as §3
Mus musculus [30] = assay: Toxicity in PS mouse allografted with mouse P388 cells assessed as change in body weight at 0.4 ug/kg relative to control; assay type: organism-based; conditions: in vivo, 0.0004 mg/kg; method in brief: as §4

| Structure (SMILES) | Activity (Mus musculus [1]) [g] | T/C (P388 [2]) [%] | Activity (Mus musculus [3]) | Activity (Mus musculus [4]) | Activity (Mus musculus [5]) | T/C (P388 [8]) [%] | EC50 (KB) [ng/mL] | T/C (P388 [10]) [%] | Activity (Mus musculus [11]) [g] | T/C (P388 [12]) [%] | Activity (Mus musculus [13]) [g] | Activity (Mus musculus [15]) | T/C (P388 [16]) [%] | T/C (P388 [17]) [%] | Activity (Mus musculus [18]) | Activity (Mus musculus [20]) [g] | Activity (Mus musculus [21]) [g] | Activity (Mus musculus [23]) [g] | T/C (P388 [24]) [%] | Activity (Mus musculus [25]) [g] | further results |
| --- | --- | --- | --- | --- | --- | --- | --- | --- | --- | --- | --- | --- | --- | --- | --- | --- | --- | --- | --- | --- | --- |
| C/C=C/C(=O)O[C@H]1CC(=O)N(C)c2cc(cc(OC)c2Cl)C/C(C)=C/C=C/[C@@H](OC)[C@@]2(O)C[C@H](OC(=O)N2)[C@@H](C)[C@@H]2O[C@@]12C | -3.6 | 150 | Non-toxic | Non-toxic | Non-toxic | 160 | 0.23 (≈ 0.363 nM) | 210 | -1.7 | 173 | -2.5 | Non-toxic | 170 | 210 | Non-toxic | -3.6 | -3 | -4.5 | 150 | -3.5 | T/C (P388 [6]): 150%; Activity (Mus musculus [7]): -4.5 g; T/C (P388 [9]): 210%; Activity (Mus musculus [14]): Non-toxic; Activity (Mus musculus [19]): Non-toxic; Activity (Mus musculus [22]): -1.8 g; Activity (Mus musculus [26]): Non-toxic; Activity (Mus musculus [27]): Non-toxic |
| COc1cc2cc(c1Cl)NC(=O)/C=C/C(C)=C/[C@H](C)[C@@H]1C[C@@](O)(NC(=O)O1)[C@H](OC)/C=C/C=C(\C)C2 | 0.8 | 95 | Non-toxic | Non-toxic | Non-toxic | 87 | 2 (≈ 3.87 nM) | 120 | 1.4 | 108 | 0.7 | Non-toxic | <80 | 120 | Non-toxic | -0.8 | 0.7 | 1 | 104 | 1.8 | Activity (Paracentrotus lividus): 1 ×10⁻⁸ mol/L; inhibition (Tubulin (Homo sapiens)): Active; T/C (P388 [9]): 104%; Activity (Mus musculus [19]): Non-toxic; Activity (Mus musculus [22]): 1.2 g; Activity (Mus musculus [26]): Non-toxic; Activity (Mus musculus [27]): Non-toxic |
| CCC(=O)O[C@H]1CC(=O)N(C)c2cc(cc(OC)c2Cl)C/C(C)=C/C=C/[C@@H](OC)[C@@]2(O)C[C@H](OC(=O)N2)[C@@H](C)[C@@H]2O[C@@]12C | -2 | 131 | Non-toxic | Non-toxic | Non-toxic | 140 | 0.21 (≈ 0.338 nM) | 198 | 1.3 | 153 | -0.3 | Non-toxic | 163 | <80 | Non-toxic | -0.5 | -1 | -0.8 | 129 | -0.9 | Activity (Paracentrotus lividus): 1 nM; inhibition (Tubulin (Homo sapiens)): Active; T/C (P388 [6]): 110%; Activity (Mus musculus [7]): -0.5 g; T/C (P388 [9]): <80%; Activity (Mus musculus [14]): Non-toxic; Activity (Mus musculus [19]): Toxic; Activity (Mus musculus [22]): -3.5 g; Activity (Mus musculus [26]): Toxic; Activity (Mus musculus [27]): Non-toxic |
| COc1cc2cc(c1Cl)N(C)C(=O)C[C@H](OC(=O)[C@H](C)N(C)C(C)=O)[C@]1(C)O[C@H]1[C@H](C)[C@@H]1C[C@@](O)(NC(=O)O1)[C@H](OC)/C=C/C=C(\C)C2 [MAYTANSINE] | -0.4 | 165 | Non-toxic | Non-toxic | Non-toxic | 195 | 0.0061 (≈ 0.00881 nM) | 125 | -0.1 | 220 | 1.6 | Non-toxic | 190 | <80 | Non-toxic | 0.6 | 1.3 | 1.6 | 155 | 0.3 | Activity (Paracentrotus lividus): 1 ×10⁻⁷ mol/L; inhibition (Tubulin (Homo sapiens)): Active; T/C (P388 [28]): 125%; T/C (P388 [6]): 145%; Activity (Mus musculus [7]): 1.4 g; Activity (Mus musculus [14]): Non-toxic; Activity (Mus musculus [29]): Non-toxic; Activity (Mus musculus [30]): 1.7 g; Activity (Mus musculus [26]): Non-toxic; Activity (Mus musculus [27]): Non-toxic |
